rCAG RNA binder: binders of r(CAG) RNA repeats, primary screen, biochemical, fluorescence | r(CAG) RNA repeat, TO-PRO-1 dye displacement fluorescence | inhibition, % at 3 µM | 370,000 tested, 1.3% active | AID 651821, 2012;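 active = inhibition above the plate cutoff, the mean of all test compounds on that plate plus 3 SD, cut at about 35% in these data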;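 note: 0% = DMSO alone and 100% = 100 µM mitoxantrone as full dye displacement; higher means more dye released from RNA so lower well fluorescence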
NS3 helicase inh: inhibitors of HCV NS3 helicase, primary screen, biochemical, Cy5 molecular beacon fluorescence. AID 1800, 2009. 290,000 tested, 0.56% active. NS3 helicase DNA unwinding. inhibition, % at 10.9 µM;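 active = inhibition above the mean of all tested compounds plus 3 SD, set per campaign, cut at about 35% in these data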;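 note: 0% = DMSO wells and 100% = thioflavine S control wells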
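assay system = NS3 helicase fragment of HCV | buffer or medium = MOPS pH 6.5, MgCl2, DTT, Tween20, BSA | timing = 60 min unwinding reaction at 25 °C after ATP addition | signal = Cy5 beacon fluorescence read at start and 1 h | read-out basis = % inhibition of unwinding | control set = low DMSO, high thioflavine S at 110 µM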
TAAR1 ag: human TAAR1 agonists, primary screen, Fluo-8 calcium fluorescence, CHO RD-HGA16 cells | Trace amine-associated receptor 1 (Homo sapiens), Q96RJ0 | vehicle wells 0%, saturating PEA agonist 100% | activation, % at 3 µM | 360,000 tested, 0.99% active | AID 624467, 2012;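 active = activation above the mean activation of all test compounds in the run plus 3 SD, cut at about 38% in these data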
Target sequence (Q96RJ0 whole entry, looked up): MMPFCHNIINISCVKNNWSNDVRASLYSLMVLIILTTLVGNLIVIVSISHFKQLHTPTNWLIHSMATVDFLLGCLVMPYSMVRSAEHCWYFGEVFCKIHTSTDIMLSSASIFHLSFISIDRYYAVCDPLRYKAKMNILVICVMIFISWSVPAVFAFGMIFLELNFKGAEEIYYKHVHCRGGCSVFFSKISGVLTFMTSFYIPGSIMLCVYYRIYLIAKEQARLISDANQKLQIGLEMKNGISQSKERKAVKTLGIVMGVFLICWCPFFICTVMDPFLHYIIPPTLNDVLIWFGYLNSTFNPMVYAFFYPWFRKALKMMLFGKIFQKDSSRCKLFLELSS
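Benchmarks: low control DMSO, high control PEA (EC100); System: CHO RD-HGA16 cells carrying human TAAR1 plus Gα16; Detection: Fluo-8 fluorescence, 5 s baseline then 140 s kinetic read; Schedule: 17-24 h plating, Fluo-8 75 min 37 °C, 30 min RT; Read-out basis: % activation from peak over basal fluorescence ratio, DMSO-to-PEA scaled.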
TAAR1 antag: human TAAR1 antagonists, primary screen, Fluo-8 calcium fluorescence, CHO RD-HGA16 cells. 360,000 tested, 1.5% active. inhibition, % at 3 µM. antagonist. Trace amine-associated receptor 1 (Homo sapiens), Q96RJ0;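 active = inhibition above a per-plate cutoff, the mean inhibition of test compounds on that plate plus 3 SD, cut at about 49% in these data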;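 note: 0% = DMSO plus EC80 beta-PEA response and 100% = DMSO alone without agonist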
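Material: RD-HGA16 CHO cells with stable hTAAR1 and Gα16; Dosing: single nominal final test compound concentration of 3 µM; Schedule: seeding 17-24 h prior, 75-min 37 °C, 30-min RT dye loading; Detection: kinetic Fluo-8 calcium fluorescence measurement; Measure: % inhibition from peak post-agonist over basal fluorescence ratio; Benchmarks: vehicle and agonist controls.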
core dimer inh: inhibitors of HCV core protein dimerization, primary screen, biochemical, TR-FRET, high-throughput. TR-FRET GST/Flag-core106 dimerization, 1536-well. inhibition, % at 5 µM. 300,000 tested, 0.33% active. AID 1899, 2009;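 active = inhibition above the mean of all tested compounds plus 3 SD, set per screening campaign, cut at about 45% in these data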
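Material: GST/Flag-tagged HCV core106 proteins. Incubation: 4 h, 22.5 °C incubation. Read-out basis: inhibition (%) from 671 over 617 nm ratio. Measured by: TR-FRET, excitation 340 nm, emission 617 and 671 nm.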
NS3 helicase cf: HCV NS3 helicase inhibitors, retest, confirmation, biochemical, Cy5 molecular beacon fluorescence, triplicate; shares compounds with NS3 helicase inh; NS3 helicase DNA unwinding; inhibition, % at 10.9 µM; 1,600 tested, 31% active;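 active = inhibition above the mean of all tested compounds plus 3 SD, cutoff set per campaign, cut at about 36% in these data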
FID counter trip: compounds displacing fluorescent DNA intercalator, artefact control for HCV NS3 helicase inhibitor project, biochemical, FID fluorescence, triplicate | 1,600 tested, 4% active | shares compounds with NS3 helicase inh | DNA fluorescent intercalator displacement | inhibition, % at 7.9 µM; in the data active = inhibition above about 37%;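 note: 0% = vehicle and 100% = reference compound; higher means more displacement of ethidium bromide from the DNA hairpin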
FID counter DR: compounds displacing fluorescent intercalator from DNA, dose response, counter-screen for HCV NS3 helicase inhibitor project, biochemical, fluorescence. AID 2172, 2009. 120 tested, under 10 active. IC50, µM. fluorescent intercalator displacement from DNA. shares compounds with NS3 helicase inh; call rule not given here
* = called active by the depositor; i = inactive; · = not tested or not shown. Sampled rows, rich in hits. Any-hit rate of the full collection: about 3.7%.

SMILES | rCAG RNA binder | NS3 helicase inh | TAAR1 ag | TAAR1 antag | core dimer inh | NS3 helicase cf | FID counter trip | others
CCOC(=O)c1cnc2c3c(noc13)CCC2 | -1 | · | 1 | -13 | · | · | ·
CC(C)CN1C(=O)C[C@@]2(C(=O)N(C)c3ccc(NS(=O)(=O)c4ccc(F)cc4)cc32)C1c1ccccc1 (some centres not stated) | 4 | · | · | · | · | · | ·
O=C(Nc1ccncc1)c1cncc(Br)c1 | -3 | -5 | 3 | -12 | -3 | · | ·
F[B-](F)(F)COCc1ccccc1C#Cc1ccccc1 | 13 | · | 1 | -13 | · | · | ·
COc1ccc(CN(C)CC#Cc2ccccc2)c(OC)c1 | -2 | · | · | · | · | · | ·
COC(=O)C1CN(Cc2cn(Cc3ccc(Cl)cc3)nn2)CCS(=O)(=O)N1Cc1ccc(C)cc1 (configuration not stated) | -1 | · | · | · | · | · | ·
O=[N+]([O-])c1ccc(N2N=C(c3ccco3)CC2c2ccccc2)cc1 (configuration not stated) | 24 | 38* | 9 | 42 | 87* | 18 | 26
CCN(CC)c1ccc(S(=O)(=O)N2CCOCC2)cc1NC(=O)COC(=O)c1ccco1 | -3 | · | 10 | 3 | 0 | · | ·
C=COC(=O)CSc1nc(-c2cccs2)ccc1C#N | 16 | 48* | 5 | -25 | -2 | -13 | 6
COc1cc(/C=c2\sc3nc(=O)c(-c4ccccc4)nn3c2=O)ccc1OCCC(C)C | 3 | 32 | 4 | 9 | 2 | · | ·
Cc1ccc(NC(=O)CSc2nnc(-c3ccco3)c(-c3ccco3)n2)cc1 | 41* | 42* | 0 | 3 | 51* | 87* | 19
Cc1ccccc1COc1ccc(-c2nnn(CC(=O)O)n2)cc1 | 14 | 40* | 2 | -6 | · | 27 | -15
COc1ccc(-n2sc3ccccc3c2=O)cc1 | 2 | · | 36 | 14 | · | · | ·
O=S1(=O)CCOCCN1Cc1ccc(Cl)cc1Cl | · | 37* | · | · | 2 | -18 | 6
CCN(CC)c1ccc(N=Cc2ccccc2[N+](=O)[O-])cc1 | 8 | 41* | 2 | -22 | -5 | 2 | 15
CNc1ccc(Br)cc(C(=O)/C=C/c2ccc(Cl)cc2Cl)c1=O | 34 | 38* | 34 | 15 | 45 | 74* | 14 | FID counter DR=>79
COC(=O)c1cc(-c2cccc(OCc3ccccc3)c2)c(=O)n2c1CCC2 | 5 | · | · | · | · | · | ·
CCN(CC)C(=O)CC[C@H]1CC[C@]2(CCCN(S(=O)(=O)C3CCCCC3)C2)O1 | -2 | · | · | · | · | · | ·
O=c1ccc2c(-c3ccccc3)c3ccc(O)cc3oc-2c1 | i | 73* | 673* | 105* | 66* | 68* | -11 | FID counter DR=>79
COc1cc(NC(=O)CSc2ccc(-c3ccco3)nn2)cc(OC)c1 | 13 | 36* | -1 | -16 | 35 | -12 | 0
O=C(O)c1ccccc1C(=O)c1ccc(-c2ccccc2)cc1 | 15 | 42* | 3 | -28 | -1 | -20 | -12
O=c1c2cc(Br)ccc2nc(-c2ccc(Cl)cc2)n1O | 5 | 37* | 6 | -13 | -5 | 40* | 9
Cc1ccc(-c2nnc3n2N=C(c2ccc(-c4ccccc4)cc2)CS3)cc1 | 10 | · | · | · | · | · | ·
Fc1nc(F)c(F)c(NCCCNc2c(F)c(F)nc(F)c2F)c1F | -3 | 52* | 4 | 35 | 1 | -8 | 16
CCOc1ccc(N(CC(=O)NCc2ccccc2Cl)S(=O)(=O)c2c(C)noc2C)cc1 | -3 | 40* | 2 | -19 | -6 | -7 | -25
O=C1c2ccccc2NC2(CCCCC2)N1N=C1CCCCC1 | 2 | 49* | 4 | -11 | -3 | -8 | -3

Compound activity deposited in PubChem by The Scripps Research Institute Molecular Screening Center.
